Compound activity as filed in PubChem.
Only some compounds are listed: those with a hit (about 2.2% of all), similar ones and a draw of the others.
PfGluPho inh = PfG6PD (Plasmodium falciparum) enzyme inhibition; PfGluPho enzyme, NADPH resazurin-diaphorase fluorescence; inhibition, % at 20 µM; hit rate 0.78% among 350,000;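 active = inhibition reaching at least a set limit at 20 µM in the primary screen, cut at about 59% in these data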
Neddylation inh = blocks human cullin neddylation; TR-FRET cullin neddylation, biochemical; inhibition, % at 25 µM; hit rate 0.58% among 360,000; AID 651699; in the data active = inhibition above about 36%
Target sequence (P61081 whole entry, looked up): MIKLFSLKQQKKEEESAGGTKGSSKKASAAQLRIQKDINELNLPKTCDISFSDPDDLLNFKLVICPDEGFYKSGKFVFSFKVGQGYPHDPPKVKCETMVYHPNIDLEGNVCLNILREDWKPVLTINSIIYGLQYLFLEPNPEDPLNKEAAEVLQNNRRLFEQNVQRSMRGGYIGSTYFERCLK
Target sequence (Q13564 whole entry, looked up): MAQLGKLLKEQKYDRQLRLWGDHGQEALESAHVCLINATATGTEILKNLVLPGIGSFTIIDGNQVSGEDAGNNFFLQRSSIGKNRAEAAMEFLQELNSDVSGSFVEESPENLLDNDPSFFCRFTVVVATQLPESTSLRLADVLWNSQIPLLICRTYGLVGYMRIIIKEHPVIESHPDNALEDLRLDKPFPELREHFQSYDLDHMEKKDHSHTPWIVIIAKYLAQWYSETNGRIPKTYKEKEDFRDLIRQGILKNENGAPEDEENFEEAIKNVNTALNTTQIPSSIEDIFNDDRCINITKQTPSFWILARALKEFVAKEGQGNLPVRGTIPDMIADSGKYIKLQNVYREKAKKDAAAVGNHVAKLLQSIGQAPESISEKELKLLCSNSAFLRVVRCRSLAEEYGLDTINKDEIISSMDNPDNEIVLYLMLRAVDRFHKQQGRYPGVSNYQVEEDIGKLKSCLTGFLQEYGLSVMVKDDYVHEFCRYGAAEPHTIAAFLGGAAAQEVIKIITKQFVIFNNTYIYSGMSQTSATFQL
HKDC1 inhibitor = HKDC1 (human) hexokinase inhibition; Q2TB90; recombinant HKDC1, G6PDH/diaphorase resazurin coupled fluorescence; inhibition, % at 20 µM; hit rate 0.16% among 340,000; AID 493160;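 active = inhibition above about 35% when tested at 20 µM, limit read from the data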
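Test system: recombinant HKDC1 (HK5) hexokinase enzyme, produced in-house / Doses: 20 µM test compound, 1% DMSO / Timing: 90 min, room temperature / Detection: G6PDH/diaphorase-coupled fluorescence, 1 mM NADP, 100 µM resazurin, 525/613 nm / Control set: DMSO wells with and without enzyme mix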
M18AAP inhibitor = blocks P. falciparum M18 aspartyl aminopeptidase. recombinant PfM18AAP, H-Glu-NHMec fluorogenic cleavage. inhibition, % at 7.35 µM. hit rate 1.2% among 290,000. AID 1822;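 active = inhibition above the campaign mean inhibition over all tested compounds plus 3 SD, cut at about 28% in these data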
Neddyl inh conf = confirmation of human cullin neddylation inhibitors | shares compounds with Neddylation inh | hit rate 13% among 1,800 | TR-FRET cullin neddylation biochemical assay | calls only at 25 µM; in the data active = inhibition above about 40%;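 also: neddylation substrate is the cullin 1 ring ligase complex with SKP2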
Of the large screens only hits and unclear results are named; the others gave an inactive call (follow-up assays come after a bar, where shown).

N/C(=N\S(=O)(=O)c1cccs1)c1ccccc1	none
CCNC(=O)COC(=O)c1ccc(-c2nc3ccccc3s2)s1	Neddylation inh 56 | Neddyl inh conf inactive
CC(C)NC(=O)/C(=C/c1ccco1)c1ccccc1	Neddylation inh 39 | Neddyl inh conf inactive
Cc1cc(C)cc(NC(=O)c2cnn(-c3ccccc3)c2C2CCNCC2)c1	none
CCN(CC)c1ccc(C(=O)N/N=C/c2ccc(OC)cc2OC)cc1	Neddylation inh 42 | Neddyl inh conf inactive
CCCNC(=O)c1oc2ccc3c(c2c1C)C=CC(C)(C)O3	Neddylation inh 40 | Neddyl inh conf inactive
Cc1c([N+](=O)[O-])cc(N2C(=O)C=CC2=O)cc1[N+](=O)[O-]	PfGluPho inh 101.4 (no result: M18AAP inhibitor)
Nc1cc(=O)[nH]c(SCC(=O)NC2CCCc3ccccc32)n1 (stereo not given)	none
COc1cc(OC)cc(-n2c3nc4ccccc4nc3c3c(=O)n(CC4CCCO4)cnc32)c1 (stereo not given)	none (no result: Neddylation inh, M18AAP inhibitor)
O=C1CSC(c2cn(-c3ccccc3)nc2-c2cc3ccccc3oc2=O)N1Cc1cccnc1 (stereo not given)	Neddylation inh 42 | Neddyl inh conf inactive
COc1ccc(NC(=O)CSc2ccc(-c3cccnc3)nn2)cc1	none
COc1ccc(NS(=O)(=O)c2cc(NC(=O)C3CC3)ccc2N2CCCCC2)cc1	none
Cc1ccc(C)c(OC(=O)CN2C(=O)c3ccccc3C2=O)c1	none
O=C(Cc1cccc(NC(=O)C2CCCN(C(=O)C3CCC3)C2)c1)Nc1ccc(C(=O)N2CCCCC2)cc1 (stereo not given)	none (no result: M18AAP inhibitor)
Cc1cc(SCC(=O)Nc2ccc(O)cc2)n2ncc(-c3ccccc3)c2n1	Neddylation inh 39 | Neddyl inh conf inactive
Cc1oc(-c2cccs2)nc1CSCC(=O)NC1CC1	Neddylation inh 52 | Neddyl inh conf inactive
O=C(NCc1ccccc1)c1cccc(S(=O)(=O)N2CCCCC2)c1	none
CC(C)NC(=O)c1ccc2sc([C@@H]3O[C@H](CO)[C@H](O)[C@H](O)[C@H]3O)nc2c1	none (no result: PfGluPho inh, HKDC1 inhibitor, M18AAP inhibitor)
CCCCNC(=S)N/N=C/c1ccc(C)s1	none
CCC(=O)c1cccc2c1N=CC1=C(CC(C)(C)CC1=O)N2	Neddylation inh 42
CC(=O)Nc1nonc1NC(=O)CSc1ccccn1	none
C=CCN1C(=O)C(CC(=O)O)S/C1=N/N=C/c1ccc(N(CC)CC)cc1 (stereo not given)	Neddylation inh 43 (no result: M18AAP inhibitor) | Neddyl inh conf active
NC(=O)c1cc2ccc(O)cc2oc1=Nc1ccccc1	Neddylation inh 54 | Neddyl inh conf inactive
Cc1ccc(N2C(=O)C3Sc4[nH]c(=O)sc4C(c4ccccc4)C3C2=O)cc1 (stereo not given)	none
CCSC1=C(C#N)C2(CCCCC2)C2=C(CC(C)(C)CC2=O)N1	Neddylation inh 44 | Neddyl inh conf inactive
C[C@H](O)C(=O)C1=Nc2c(nc(N)[nH]c2=O)NC1	Neddylation inh 55 (no result: M18AAP inhibitor) | Neddyl inh conf inactive
O=c1oc2c3c4c(cc2s1)CCCN4CCC3	none
O=C(N/N=C/c1ccccc1O)C1(O)c2ccccc2-c2ccccc21	Neddylation inh 46 | Neddyl inh conf inactive
Cc1ccc(S(=O)(=O)N(C(=O)c2ccncc2)c2ccc(OC(=O)c3ccncc3)c3ccccc23)c(C)c1	PfGluPho inh 73.2, HKDC1 inhibitor 38.2
O=C(c1cc(-c2ccc(F)cc2)nc2ccccc12)N1CCC1	none (no result: M18AAP inhibitor)
Cc1ccc(C(=O)N/C(=C\c2ccccc2)C(=O)NCCN2CCOCC2)cc1	none
COc1ccc(CCNC(=O)COC(=O)/C=C/c2ccc3c(c2)OCO3)cc1OC	none (no result: M18AAP inhibitor)
CCC1(CC)C(=O)NC(=O)NC1=S	none (no result: M18AAP inhibitor)
COc1cccc(C2C(C(N)=O)=C(C)Nc3nc(CCCO)nn32)c1 (stereo not given)	none
O=C(NC1CCCCC1)C(c1ccncc1)n1c(=O)c(-c2ccccc2)nc2ccccc21 (stereo not given)	Neddylation inh 45 (no result: PfGluPho inh, HKDC1 inhibitor, M18AAP inhibitor) | Neddyl inh conf active
O=C1CSC(=S)N1N=Cc1cccc(OCc2ccccc2)c1	none (no result: HKDC1 inhibitor, M18AAP inhibitor)
COc1c2c(cc3oc(CO[C@@H]4O[C@H](CO)[C@@H](O)[C@H](O)[C@H]4O)cc(=O)c13)O[C@H](C(C)(C)O)C2	Neddylation inh 35 (no result: M18AAP inhibitor) | Neddyl inh conf inactive
O=C(O)c1ccc(O)cc1O	none (no result: M18AAP inhibitor)
Cc1cc(N2CCN(C)CC2)nc2ccc(NC(=O)CCC(=O)NCc3ccco3)cc12	Neddylation inh 43 | Neddyl inh conf inactive
CN(C)CCN(C(=O)/C=C/c1cccs1)c1nc2ccc(Br)cc2s1	Neddylation inh 40 | Neddyl inh conf inactive
CC(C)c1ccc(C(=O)CSc2ncn[nH]2)cc1	none
O=C(NN1C(=O)c2ccc3c4c(ccc(c24)C1=O)CC3)c1ccc(Br)cc1	Neddylation inh 45 | Neddyl inh conf inactive
COc1ccc(CSCC(=O)N/N=C/c2ccccc2O)cc1	Neddylation inh 39 | Neddyl inh conf inactive
COc1ccc(NC(=O)COC(=O)CN2C(=O)C3CCCCC3C2=O)cc1OC (stereo not given)	none (no result: M18AAP inhibitor)
